Reference: ChEMBL document CHEMBL3102784, “Salicylanilide diethyl phosphates: synthesis, antimicrobial activity and cytotoxicity” (Bioorg Med Chem, 2014)
In brackets after ≈: the same amount, converted by molar mass. Activity calls are given as the source filed them. No cut-off for these calls is given here.

Tests used:
Mycobacterium avium [1] = test: Antimycobacterial activity against isoniazid, rifampicin, ethambutol and ofloxacin-resistant Mycobacterium avium My 330/88 after 21 days; format: functional; settings: My 330/88, 504 h
In short: (§1)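 Micromethod MIC in Šula's semisynthetic medium at 37 °C. Compounds added in DMSO at 1000 down to 0.032 µmol/L. Isoniazid standard in sterile water at 0.5–250 µmol/L. Inocula: H37Rv 10^3, M. avium 10^5, M. kansasii 10^4. Read at 14 and 21 d, plus 7 d for M. kansasii.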

Mycobacterium avium [2] = test: Antimycobacterial activity against isoniazid, rifampicin, ethambutol and ofloxacin-resistant Mycobacterium avium My 330/88 after 14 days; format: functional; settings: My 330/88, 336 h; in short: as §1
[3] = system: Mycobacterium tuberculosis; test: Antimycobacterial activity against Mycobacterium tuberculosis H37Rv My 331/88 after 21 days; format: functional; settings: H37Rv My 331/88, 504 h; in short: as §1
[4] = system: Mycobacterium tuberculosis; test: Antimycobacterial activity against Mycobacterium tuberculosis H37Rv My 331/88 after 14 days; format: functional; settings: H37Rv My 331/88, 336 h; in short: as §1
[5] = system: Trichophyton mentagrophytes; test: Antifungal activity against Trichophyton mentagrophytes 445 after 120 hrs by broth microdilution method; format: functional; settings: Trichophyton mentagrophytes, 445, 120 h
In short: (§2)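 Filamentous dermatophyte tested by broth microdilution in RPMI 1640 with glutamine, fluconazole as reference. Value expressed as IC50 relative to growth control. Read at 72 and 120 h.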

[6] = system: Trichophyton mentagrophytes; test: Antifungal activity against Trichophyton mentagrophytes 445 after 72 hrs by broth microdilution method; format: functional; settings: Trichophyton mentagrophytes, 445, 72 h; in short: as §2
Lichtheimia corymbifera [7] = test: Antifungal activity against Absidia corymbifera 272 after 48 hrs by broth microdilution method; format: functional; settings: Lichtheimia corymbifera, 272, 48 h
In short: (§3)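 Broth microdilution in RPMI 1640 with glutamine, fluconazole as reference. For yeasts, MIC is ≥80% growth reduction (IC80) versus control. For filamentous fungi, the value is expressed as IC50. Readings at 24 and 48 h.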

Lichtheimia corymbifera [8] = test: Antifungal activity against Absidia corymbifera 272 after 24 hrs by broth microdilution method; format: functional; settings: Lichtheimia corymbifera, 272, 24 h; in short: as §3
Aspergillus fumigatus [9] = test: Antifungal activity against Aspergillus fumigatus 231 after 48 hrs by broth microdilution method; format: functional; settings: Aspergillus fumigatus, 231, 48 h; in short: as §3
Aspergillus fumigatus [10] = test: Antifungal activity against Aspergillus fumigatus 231 after 24 hrs by broth microdilution method; format: functional; settings: Aspergillus fumigatus, 231, 24 h; in short: as §3
Trichosporon asahii [11] = test: Antifungal activity against Trichosporon asahii 1188 after 48 hrs by broth microdilution method; format: functional; settings: Trichosporon asahii, 1188, 48 h; in short: as §3
Trichosporon asahii [12] = test: Antifungal activity against Trichosporon asahii 1188 after 24 hrs by broth microdilution method; format: functional; settings: Trichosporon asahii, 1188, 24 h; in short: as §3
Pichia kudriavzevii [13] = test: Antifungal activity against Candida krusei E28 after 48 hrs by broth microdilution method; format: functional; settings: E28, 48 h; in short: as §3
Pichia kudriavzevii [14] = test: Antifungal activity against Candida krusei E28 after 24 hrs by broth microdilution method; format: functional; settings: E28, 24 h; in short: as §3
Candida albicans [15] = test: Antifungal activity against Candida albicans ATCC 44859 after 48 hrs by broth microdilution method; format: functional; settings: ATCC 44859, 48 h; in short: as §3
Candida albicans [16] = test: Antifungal activity against Candida albicans ATCC 44859 after 24 hrs by broth microdilution method; format: functional; settings: ATCC 44859, 24 h; in short: as §3
Nakaseomyces glabratus = test: Antifungal activity against Candida glabrata 20/I at 500 micromol/L after 24 to 48 hrs by broth microdilution method; format: functional, organism-based; in short: as §3
Candida tropicalis = test: Antifungal activity against Candida tropicalis 156 at 500 micromol/L after 24 to 48 hrs by broth microdilution method; format: functional, organism-based; in short: as §3
Pseudomonas aeruginosa = test: Antibacterial activity against Pseudomonas aeruginosa CCM 1961 at 500 micromol/L after 24 to 48 hrs by broth microdilution method; format: functional, organism-based
In short: (§4)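 Broth microdilution in Mueller–Hinton broth, compounds dissolved in DMSO, tested over a dilution series from 500 downward. MIC taken as ≥95% growth reduction (IC95) versus drug-free control. Benzylpenicillin comparator. Readings at 24 and 48 h.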

Klebsiella pneumoniae [17] = test: Antibacterial activity against ESBL-positive Klebsiella pneumoniae J 14368/08 at 500 micromol/L after 24 to 48 hrs by broth microdilution method; format: functional, organism-based; in short: as §4
Klebsiella pneumoniae [18] = test: Antibacterial activity against Klebsiella pneumoniae D 11750/08 at 500 micromol/L after 24 to 48 hrs by broth microdilution method; format: functional, organism-based; in short: as §4
Escherichia coli = test: Antibacterial activity against Escherichia coli CCM 4517 at 500 micromol/L after 24 to 48 hrs by broth microdilution method; format: functional, organism-based; in short: as §4
Enterococcus sp. = test: Antibacterial activity against Enterococcus sp. J 14365/08 at 500 micromol/L after 24 to 48 hrs by broth microdilution method; format: functional, organism-based; in short: as §4
[19] = system: Staphylococcus epidermidis; test: Antibacterial activity against Staphylococcus epidermidis H 6966/08 after 48 hrs by broth microdilution method; format: functional; settings: H 6966/08, 48 h; in short: as §4
[20] = system: Staphylococcus epidermidis; test: Antibacterial activity against Staphylococcus epidermidis H 6966/08 after 24 hrs by broth microdilution method; format: functional; settings: H 6966/08, 24 h; in short: as §4
Staphylococcus aureus [21] = test: Antibacterial activity against methicillin-resistant Staphylococcus aureus H 5996/08 after 48 hrs by broth microdilution method; format: functional; settings: H 5996/08, 48 h; in short: as §4
Staphylococcus aureus [22] = test: Antibacterial activity against methicillin-resistant Staphylococcus aureus H 5996/08 after 24 hrs by broth microdilution method; format: functional; settings: H 5996/08, 24 h; in short: as §4
Staphylococcus aureus [23] = test: Antibacterial activity against Staphylococcus aureus CCM 4516/08 after 48 hrs by broth microdilution method; format: functional; settings: CCM 4516/08, 48 h; in short: as §4
Staphylococcus aureus [24] = test: Antibacterial activity against Staphylococcus aureus CCM 4516/08 after 24 hrs by broth microdilution method; format: functional; settings: CCM 4516/08, 24 h; in short: as §4
Mycobacterium kansasii [25] = test: Antimycobacterial activity against Mycobacterium kansasii 6509/96 after 21 days; format: functional; settings: 6509/96, 504 h; in short: as §1
Mycobacterium kansasii [26] = test: Antimycobacterial activity against Mycobacterium kansasii 6509/96 after 14 days; format: functional; settings: 6509/96, 336 h; in short: as §1
Mycobacterium kansasii [27] = test: Antimycobacterial activity against Mycobacterium kansasii 6509/96 after 7 days; format: functional; settings: 6509/96, 168 h; in short: as §1
Mycobacterium kansasii [28] = test: Antimycobacterial activity against Mycobacterium kansasii My 235/80 after 21 days; format: functional; settings: My 235/80, 504 h; in short: as §1
Mycobacterium kansasii [29] = test: Antimycobacterial activity against Mycobacterium kansasii My 235/80 after 14 days; format: functional; settings: My 235/80, 336 h; in short: as §1
HepG2 = test: Cytotoxicity against human HepG2 cells after 24 hrs by CellTiter assay; format: cell-based; settings: HepG2, 24 h
In short: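 HepG2 cells (passage 27–33) in MEM with 10% FBS, L-glutamine and NEAA, seeded at 1×10^4 per well. Treated next day with compounds at 0.1–100 µM (or 0.1–25 µmol/L), triplicates, <1% DMSO, for 24 h at 37 °C, 5% CO2. MTS reagent added for 2 h, absorbance read at 490 nm. IC50 taken against untreated (100%) and 10% DMSO (0%) controls.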

Mycobacterium kansasii [30] = test: Antimycobacterial activity against Mycobacterium kansasii My 235/80 after 7 days; format: functional; settings: My 235/80, 168 h; in short: as §1

Compound | MIC (Mycobacterium avium [1]) [µM] | MIC (Mycobacterium avium [2]) [µM] | MIC [3] [µM] | MIC [4] [µM] | MIC50 [5] [µM] | MIC50 [6] [µM] | MIC50 (Lichtheimia corymbifera [7]) [µM] | MIC50 (Lichtheimia corymbifera [8]) [µM] | MIC50 (Aspergillus fumigatus [9]) [µM] | MIC50 (Aspergillus fumigatus [10]) [µM] | MIC80 (Trichosporon asahii [11]) [µM] | MIC80 (Trichosporon asahii [12]) [µM] | MIC80 (Pichia kudriavzevii [13]) [µM] | MIC80 (Pichia kudriavzevii [14]) [µM] | MIC80 (Candida albicans [15]) [µM] | MIC80 (Candida albicans [16]) [µM] | Activity (Nakaseomyces glabratus) | Activity (Candida tropicalis) | Activity (Pseudomonas aeruginosa) | Activity (Klebsiella pneumoniae [17]) | also measured
CCOP(=O)(OCC)Oc1cc(Cl)ccc1C(=O)Nc1ccc(F)cc1 | 32 (≈ 12.9 µg/mL) | 32 (≈ 12.9 µg/mL) | 16 (≈ 6.43 µg/mL) | 16 (≈ 6.43 µg/mL) | 500 (≈ 201 µg/mL) | 500 (≈ 201 µg/mL) | > 500 | > 500 | > 500 | > 500 | > 500 | > 500 | > 500 | > 500 | > 500 | > 500 | inactive | inactive | inactive | inactive | Activity (Klebsiella pneumoniae [18]): inactive; Activity (Escherichia coli): inactive; Activity (Enterococcus sp.): inactive; MIC95 [19]: > 500 µM; MIC95 [20]: > 500 µM; MIC95 (Staphylococcus aureus [21]): > 500 µM; MIC95 (Staphylococcus aureus [22]): > 500 µM; MIC95 (Staphylococcus aureus [23]): 500 µM (≈ 201 µg/mL); MIC95 (Staphylococcus aureus [24]): 250 µM (≈ 100 µg/mL); MIC (Mycobacterium kansasii [25]): 32 µM (≈ 12.9 µg/mL); MIC (Mycobacterium kansasii [26]): 32 µM (≈ 12.9 µg/mL); MIC (Mycobacterium kansasii [27]): 16 µM (≈ 6.43 µg/mL); MIC (Mycobacterium kansasii [28]): 16 µM (≈ 6.43 µg/mL); MIC (Mycobacterium kansasii [29]): 16 µM (≈ 6.43 µg/mL); IC50 (HepG2): 33.8 µM; MIC (Mycobacterium kansasii [30]): 16 µM (≈ 6.43 µg/mL)
CCOP(=O)(OCC)Oc1ccc(Br)cc1C(=O)Nc1ccc(Cl)cc1 | 8 (≈ 3.7 µg/mL) | 8 (≈ 3.7 µg/mL) | 4 (≈ 1.85 µg/mL) | 2 (≈ 0.925 µg/mL) | > 500 | > 500 | > 500 | > 500 | > 500 | > 500 | > 500 | > 500 | > 500 | > 500 | > 500 | > 500 | inactive | inactive | inactive | inactive | Activity (Klebsiella pneumoniae [18]): inactive; Activity (Escherichia coli): inactive; Activity (Enterococcus sp.): inactive; MIC95 [19]: > 500 µM; MIC95 [20]: 500 µM (≈ 231 µg/mL); MIC95 (Staphylococcus aureus [21]): > 500 µM; MIC95 (Staphylococcus aureus [22]): 500 µM (≈ 231 µg/mL); MIC95 (Staphylococcus aureus [23]): > 500 µM; MIC95 (Staphylococcus aureus [24]): 500 µM (≈ 231 µg/mL); MIC (Mycobacterium kansasii [25]): 4 µM (≈ 1.85 µg/mL); MIC (Mycobacterium kansasii [26]): 4 µM (≈ 1.85 µg/mL); MIC (Mycobacterium kansasii [27]): 4 µM (≈ 1.85 µg/mL); MIC (Mycobacterium kansasii [28]): 8 µM (≈ 3.7 µg/mL); MIC (Mycobacterium kansasii [29]): 4 µM (≈ 1.85 µg/mL); IC50 (HepG2): 6.81 µM; MIC (Mycobacterium kansasii [30]): 4 µM (≈ 1.85 µg/mL)
CCOP(=O)(OCC)Oc1cc(Cl)ccc1C(=O)Nc1cccc(C(F)(F)F)c1 | 16 (≈ 7.23 µg/mL) | 16 (≈ 7.23 µg/mL) | 4 (≈ 1.81 µg/mL) | 4 (≈ 1.81 µg/mL) | 31.2 (≈ 14.1 µg/mL) | 31.2 (≈ 14.1 µg/mL) | > 500 | > 500 | > 500 | > 500 | > 500 | > 500 | > 500 | > 500 | > 500 | > 500 | inactive | inactive | inactive | inactive | Activity (Klebsiella pneumoniae [18]): inactive; Activity (Escherichia coli): inactive; Activity (Enterococcus sp.): inactive; MIC95 [19]: 31.2 µM (≈ 14.1 µg/mL); MIC95 [20]: 15.6 µM (≈ 7.06 µg/mL); MIC95 (Staphylococcus aureus [21]): 62.5 µM (≈ 28.2 µg/mL); MIC95 (Staphylococcus aureus [22]): 31.2 µM (≈ 14.1 µg/mL); MIC95 (Staphylococcus aureus [23]): 62.5 µM (≈ 28.2 µg/mL); MIC95 (Staphylococcus aureus [24]): 31.2 µM (≈ 14.1 µg/mL); MIC (Mycobacterium kansasii [25]): 8 µM (≈ 3.61 µg/mL); MIC (Mycobacterium kansasii [26]): 8 µM (≈ 3.61 µg/mL); MIC (Mycobacterium kansasii [27]): 4 µM (≈ 1.81 µg/mL); MIC (Mycobacterium kansasii [28]): 4 µM (≈ 1.81 µg/mL); MIC (Mycobacterium kansasii [29]): 4 µM (≈ 1.81 µg/mL); IC50 (HepG2): 3.85 µM; MIC (Mycobacterium kansasii [30]): 2 µM (≈ 0.904 µg/mL)
